Data set [1] concerns the target Amyloid-beta precursor protein (Homo sapiens, UniProt P05067). Description: Binding affinity to Beta amyloid aggregates in Alzheimer's disease patient brain by competitive binding assay. Summed up: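 Competition binding against ¹⁸F-AV-45 (0.04–0.06 nM, diluted in PBS) in postmortem AD brain homogenate (20–25 µg per assay). Competitors were serially diluted 10⁻⁵–10⁻¹⁰ M in PBS with 0.1% bovine serum albumin, in a final volume of 0.5 mL. Inhibition constant (Ki) derived from displacement.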

Data set [2] can be described thus: Partition coefficient, log P at pH 7.4. It is filed as physicochemical. As to conditions: octanol/water.

Bounds are passed on as bounds.

Chain of Amyloid-beta precursor protein (P05067 whole entry): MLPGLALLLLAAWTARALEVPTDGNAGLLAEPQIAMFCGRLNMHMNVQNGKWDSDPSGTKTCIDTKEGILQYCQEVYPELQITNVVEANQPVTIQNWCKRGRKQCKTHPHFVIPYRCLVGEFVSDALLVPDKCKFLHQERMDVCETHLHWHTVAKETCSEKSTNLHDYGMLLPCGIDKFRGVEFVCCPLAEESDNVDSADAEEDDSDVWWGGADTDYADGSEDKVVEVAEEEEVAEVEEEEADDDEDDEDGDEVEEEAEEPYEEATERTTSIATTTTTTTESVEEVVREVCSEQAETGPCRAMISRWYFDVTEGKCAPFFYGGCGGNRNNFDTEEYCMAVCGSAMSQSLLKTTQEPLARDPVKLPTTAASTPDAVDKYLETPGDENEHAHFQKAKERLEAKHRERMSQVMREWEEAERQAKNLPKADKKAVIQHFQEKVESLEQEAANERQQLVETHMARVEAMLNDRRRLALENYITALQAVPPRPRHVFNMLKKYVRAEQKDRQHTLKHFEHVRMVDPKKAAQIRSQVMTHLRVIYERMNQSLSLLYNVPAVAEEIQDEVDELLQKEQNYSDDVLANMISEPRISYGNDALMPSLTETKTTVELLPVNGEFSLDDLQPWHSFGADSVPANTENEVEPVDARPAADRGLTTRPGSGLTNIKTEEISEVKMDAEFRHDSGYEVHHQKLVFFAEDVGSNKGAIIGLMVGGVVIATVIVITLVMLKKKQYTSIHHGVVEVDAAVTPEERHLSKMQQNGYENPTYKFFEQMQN

`CC(=C(C#N)C#N)c1ccc2cc(N(C)CCF)ccc2c1` returned an inhibition constant (Ki) in data set [1] of 172 nM. For `CNc1ccc(/C=C/c2ccc(OCC(CO)CF)cc2)cc1` (centres undefined), the Ki in data set [1] came out at 5 nM. Same read-out and setting: under `COc1ccc(/C=C/c2cccc(I)c2)cc1` stands 22 nM; under `CN(C)c1ccc(/C=C/c2ccccc2I)cc1`, 7.7 nM.

In data set [1], `CN(C)c1ccc(/C=C/c2nc3ccccc3s2)cc1` displayed a Ki of 2.3 nM.

With `CNc1ccc(/C=C/c2ccc(OCCOCCOCCOCCOCCOCCOCCOCCOCCOCCF)cc2)cc1`, the inhibitory constant (Ki) in data set [1] was found to be 12.2 nM. Turning to `CNc1ccc(/C=C/c2ccc(OCCOCCOCCOCCOCCOCCOCCOCCF)cc2)cc1`, the Ki in data set [1] was determined as 9 nM.

Compound `CNc1ccc(/C=C/c2ccc(OCCOCCOCCOCCOCCOCCOCCF)cc2)cc1` gave a Ki in data set [1] of 8.2 nM. The same measure, in the same setting: to `Oc1ccc(/C=C/c2cccc(I)c2)cc1` belongs 32 nM; to `CN(C)c1ccc(/C=C/c2cccc(I)c2)cc1`, 4.5 nM. In data set [2], `CNc1ccc(/C=C/c2ccc(OCC(CO)C[18F])cc2)cc1` (centres undefined) gave a logD of 2.95.

`CNc1ccc(-c2nc3ccc(O)cc3s2)cn1` had an inhibition constant (Ki) in data set [1] of 1.7 nM.

For the compound `CN(C)c1ccc(/C=C/c2ccc(I)cc2)cc1`, the Ki in data set [1] is 2 nM. Same read-out and setting: under `CNc1ccc(/C=C/c2ccc(OCCOCCOCCOCCOCCOCCF)cc2)cc1` stands 7.5 nM; under `CNc1ccc(/C=C/c2ccc(OCCOCCOCCOCCOCCOCCOCCOCCOCCF)cc2)cc1`, 18.5 nM; under `CN(C)c1ccc(/C=C/c2ccc(F)cc2)cc1`, 22 nM. Same read-out and setting: under `O=C(O)c1cc(/N=N/c2ccc(-c3ccc(/N=N/c4ccc(O)c(C(=O)O)c4)cc3)cc2)ccc1O` [CHRYSAMINE G] stands over 1000 nM; under `CNc1ccc(/C=C/c2ccc(OCCOCCOCC[18F])nc2)cc1` [FLORBETAPIR F 18], 2.87 nM. On the same count and under the same terms, to `CNc1ccc(-c2nc3ccc(O)cc3s2)cc1F` [FLUTEMETAMOL] belongs 0.74 nM.
